# Assay outcomes as filed in PubChem BioAssay.
# Sampled rows, rich in hits. Any-hit rate of the full collection: about 2.2%.
# ASAP1 GAP inh: blocks human ASAP1-stimulated Arf1 GTP hydrolysis | Q9ULH1 | GDP FP detection | inhibition, % at 16.5 µM | hit rate 0.19% among 360,000; in the data active means inhibition above about 25%;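 further: 0% = vehicle with enzyme and substrate and 100% = no enzyme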
# Target sequence (Q9ULH1 325-724 limits assumed): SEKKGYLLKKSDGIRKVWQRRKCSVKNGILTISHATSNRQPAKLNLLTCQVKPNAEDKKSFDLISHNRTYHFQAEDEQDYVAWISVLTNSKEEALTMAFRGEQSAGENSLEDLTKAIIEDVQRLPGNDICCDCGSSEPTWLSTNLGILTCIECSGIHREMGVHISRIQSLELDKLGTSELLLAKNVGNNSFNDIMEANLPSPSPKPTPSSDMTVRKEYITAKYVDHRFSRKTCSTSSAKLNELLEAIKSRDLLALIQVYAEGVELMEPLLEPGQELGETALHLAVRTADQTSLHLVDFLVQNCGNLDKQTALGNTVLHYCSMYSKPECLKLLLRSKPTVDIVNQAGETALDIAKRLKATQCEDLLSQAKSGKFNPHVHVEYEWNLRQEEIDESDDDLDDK
# ARFGAP1 inhibitor: inhibits rat ARF GTPase activating protein 1; inhibition, % at 16.5 µM; hit rate 0.26% among 360,000; Arfgap1-stimulated ARF1 GTP hydrolysis, GDP FP detection; Q62848;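 active means inhibition above a per-plate limit, mean inhibition of low control wells plus 3 SD, cut at about 25% in these data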;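 further: 0% = DMSO wells with enzyme and 100% = wells lacking Arfgap1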
# Target sequence (Q62848 1-136 limits assumed): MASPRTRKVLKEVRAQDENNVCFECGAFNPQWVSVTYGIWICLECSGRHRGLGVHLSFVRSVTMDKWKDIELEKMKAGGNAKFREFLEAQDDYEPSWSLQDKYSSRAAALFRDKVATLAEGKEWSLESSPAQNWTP
#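 Material: rat Arfgap1 GAP domain (His6, aa 1-136), purified enzyme. Also added: human ARF1(Δ1-17)-GTP substrate. Compound dosing: 16.5 µM single point, 1.26% DMSO. Timing: enzyme reaction 120 min at 25 °C after 20 min preincubation. Signal: GDP detection by fluorescence polarization. Read-out basis: percent inhibition of GAP-stimulated GDP formation, scaled between DMSO and no-Arfgap1 medians.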
# rCAG RNA binder: binds r(CAG) RNA repeats | r(CAG) RNA repeat, TO-PRO-1 dye displacement fluorescence | inhibition, % at 3 µM | hit rate 1.3% among 370,000 | AID 651821;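 active means inhibition above the plate cutoff, the mean of all test compounds on that plate plus 3 SD, cut at about 35% in these data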;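 further: 0% = DMSO alone and 100% = 100 µM mitoxantrone as full dye displacement; higher means more dye released from RNA so lower well fluorescence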
# NadD inh: NadD (S. aureus) enzyme inhibition; purified NadD enzyme, colorimetric absorbance read-out; inhibition, % at 20 µM; hit rate 0.78% among 360,000; AID 602399; in the data active means inhibition above about 26%
# rCAG binder conf: r(CAG) RNA repeat binding, confirmation. shares compounds with rCAG RNA binder. AID 652065. TO-PRO-1 dye displacement fluorescence. inhibition, % at 3 µM. hit rate 70% among 4,300;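 active means inhibition above a per-plate cutoff, the mean inhibition of sample wells plus 3 SD, cut at about 35% in these data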;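 further: loss of TO-PRO-1 fluorescence as compound displaces dye from 1x1 AA loop RNA; 0% = DMSO only wells and 100% = 100 µM mitoxantrone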
# dCAG dye counter: DNA CAG dye complex inhibition counter-screen; shares compounds with rCAG RNA binder; d(CAG) DNA oligo TO-PRO-1 dye displacement, fluorescence; inhibition, % at 3 µM; hit rate 94% among 4,300; AID 652068;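 active means inhibition above its plate's cutoff, the mean test-well inhibition plus 3 SD, cut at about 4.8% in these data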;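 further: 0% = DNA dye mix with DMSO and 100% = 100 µM mitoxantrone; hits displace the dye from DNA and so lower well fluorescence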
# dCAG dye DR: DNA CAG dye complex inhibition, dose response counter-screen; DNA CAG/GTC duplex TO-PRO-1 dye displacement fluorescence; IC50, µM; hit rate 20% among 250; shares compounds with rCAG RNA binder; in the data active means IC50 below about 10 µM
# * = called active by the depositor; i = inactive; · = not tested or not shown.
SMILES,ASAP1 GAP inh,ARFGAP1 inhibitor,rCAG RNA binder,NadD inh,rCAG binder conf,dCAG dye counter,others
CCOc1ccc(Br)cc1S(=O)(=O)Nc1ccc(Cl)c(S(=O)(=O)N(CC)c2ccccc2)c1,-1,-5,30,6,·,·,
C[C@H]1C=C(C(=O)NCc2nc3ccccc3[nH]2)O[C@@H](OCc2ccc(CO)cc2)C1,0,-1,-5,-3,·,·,
Cc1ccc(-c2cc(-c3ccccc3)c3c(N)c(S(C)(=O)=O)sc3n2)cc1,7,0,26,26,·,·,
CC1(C(=O)NS(=O)(=O)c2ccc(Cl)s2)CCN1C(=O)C1(c2ccc(Cl)cc2)CCC1 (stereo not drawn),-3,-9,62*,1,59*,21*,
COCCCNC(=O)C[C@H]1C(=O)N(Cc2ccc(OC)cc2)C2=CCCCC[C@@]21C(=O)OC,·,·,-2,·,·,·,
Cc1cccc(S(=O)(=O)NC(=O)C2(C)CCN2C(=O)c2ccc(C3CCCCC3)cc2)c1 (stereo not drawn),-6,3,20,6,·,·,
CCOc1ccc2nc(S(=O)(=O)NC(=O)C3(C)CCN3C(=O)CCc3cccs3)sc2c1 (stereo not drawn),-13,-5,38*,-2,37*,9.9*,
CCOC(=O)C1=CCN(S(=O)(=O)c2ccc(C)cc2)C1c1ccccc1F (stereo not drawn),-4,-5,-1,-6,·,·,
Cc1ccc(C)c(NC(=S)N(Cc2ccc(Cl)cc2)Cc2ccc(C(=O)O)cc2)c1,13,11,45*,8,49*,14*,
O=C(NC1CCCCN(Cc2cccc(C(F)(F)F)c2)C1=O)C1C2CC3CC(C2)CC1C3 (stereo not drawn),·,·,2,·,·,·,
Cc1ccc(OS(=O)(=O)c2ccccc2)c(/C=N/N=C2\NC(=O)C(C)S2)c1 (stereo not drawn),-2,0,36*,-1,46*,13*,
Cc1ccc(-n2c(SCC(=O)Nc3ccc(N4CCOCC4)cc3)nc3ccccc3c2=O)cc1,12,8,9,10,·,·,
O=C(COc1ccc(Cl)cc1Cl)Nc1ccc(C(=O)Nc2ccccc2C(=O)O)cc1,8,7,50*,14,86*,74*,
Cc1ccc(NC(=S)N(Cc2cccc(Br)c2)CC2CCC(C(=O)O)CC2)cc1 (stereo not drawn),-7,4,24,-1,·,·,
CCCCCCCCN1C(=O)[C@@H](CC(=O)NCCc2ccccc2OC)C[C@@]2(C(=O)OC)C1=C[C@H](C(C)(C)C)O[C@@H]2C,23,-3,0,·,·,·,
CCCCC(=O)N(C)c1c(CC)nc2c(OCCOc3ccccc3)cccn12,-9,2,-4,0,·,·,
CC(C)(C)c1ccc(CC(=O)N2CCC2(C)C(=O)NS(=O)(=O)c2ccc(F)cc2F)cc1 (stereo not drawn),-11,0,41*,-8,30,6.1*,
COc1ccc2[nH]c(C(=O)O)c(CCN3C(=O)c4ccc(C(=O)O)cc4C3=O)c2c1,1,9,1,-7,·,·,
Oc1ccc(C2Nc3cccc4cccc(c34)N2)c(O)c1,17,9,75*,22,64*,44*,
CCOC(=O)c1cc2c(c(CCO)n1)[C@@H](CCO)N(S(=O)(=O)C(C)(C)C)C2,-1,5,2,0,·,·,
O=C(Nc1ccccc1Oc1ccccc1)NC1CCCCN(Cc2cccc(Cl)c2)C1=O (stereo not drawn),·,·,7,·,·,·,
O=C(Nc1ccccc1C(=O)O)c1cc(S(=O)(=O)NCc2ccccc2)ccc1Cl,3,8,49*,-4,39*,6.5*,
COc1cc(NS(=O)(=O)c2ccc(Nc3nc(-c4cccc([N+](=O)[O-])c4)cs3)cc2)nc(OC)n1,11,11,95*,28,90*,64*,
CCOC(=O)Cc1cc(=O)n2[nH]cc(-c3cccc(Br)c3)c2n1,-5,-12,67*,10,53*,17*,
CCOc1cc(/C=C2\SC(=Nc3ccccc3)N(c3ccccc3)C2=O)ccc1OCC(=O)O,-2,-7,65*,8,71*,30*,dCAG dye DR=i
SMILES,ASAP1 GAP inh,ARFGAP1 inhibitor,rCAG RNA binder,NadD inh,rCAG binder conf,dCAG dye counter,others
Fc1ccc(-c2nc3ccc(Br)cn3c2Cc2cccc(F)c2)cc1,2,-8,48*,7,34,9.0*,
Cc1ccccc1S(=O)(=O)Nc1ncnc2scc(-c3ccccc3)c12,-12,7,55*,-4,50*,16*,
C[C@@H]1COc2cc(N3CCCC3)ccc2S(=O)(=O)N1,-7,-17,2,·,·,·,
COc1ccc(C(=O)O[C@@H]2CCC[C@@]3(C(=O)N(Cc4ccccc4)c4ccccc43)[C@H]2NC(=O)CCc2ccccc2)cc1OC,·,·,11,·,·,·,
Cc1ccc(S(=O)(=O)N2CC(C(=O)O)=CC[C@H]2c2ccc(Cl)cc2)cc1,-10,5,37*,4,16,4,
O=C(CNc1ccc2ccccc2c1)N/N=C/c1ccc(C(=O)O)cc1,3,3,22,6,·,·,
O=C(Nc1sc(-c2ccccc2)cc1C(=O)O)c1ccccc1,5,21,85*,1,73*,34*,dCAG dye DR=i
CCCCN(CC)C(=O)c1ccc(Cl)c(Cl)c1,-16,1,-5,-4,·,·,
O=C(Nc1ccc(S(=O)(=O)N2CCOCC2)cc1)c1cc(-c2ccccc2O)n[nH]1,-9,-2,35*,-4,24,7.9*,
O=C(CN(Cc1ccccc1)S(=O)(=O)c1ccc(Br)cc1)N/N=C/c1ccccc1C(=O)O,-2,-5,51*,1,57*,15*,
O=C(CN(C(=O)OCC1c2ccccc2-c2ccccc21)[C@@H](Cc1ccccc1)C(=O)O)OCc1ccc(C(=O)NCc2ccccc2)cc1,·,·,61*,·,70*,27*,dCAG dye DR=>30
O=C(O)c1ccccc1NS(=O)(=O)c1ccc(N/N=C/c2ccc(O)c(O)c2)c([N+](=O)[O-])c1,24,0,92*,19,91*,70*,
Cc1cc(C(F)(F)F)nn1CC(=O)NNC(=S)Nc1ccc(Cl)cc1,3,5,17,-3,·,·,
CCOC(=O)N1CCN(C(=O)C(CC(C)C)NS(=O)(=O)c2ccc(C)cc2)CC1 (stereo not drawn),-3,-9,-2,1,·,·,
O=C(O)c1[nH]c2ccc(Cl)cc2c1CC(=O)N1CCN(C(=O)c2ccco2)CC1,8,4,26,1,·,·,
Cc1ccc(S(=O)(=O)/N=C2/NC(=O)/C(=C/c3ccncc3)S2)cc1,-3,8,4,·,·,·,
O=C(NCC(c1cccs1)N1CCOCC1)c1ccccc1NS(=O)(=O)c1ccc(Br)cc1 (stereo not drawn),-8,-10,49*,8,47*,15*,
O=C(O)C/C(=C\c1ccc(N2CCOCC2)c([N+](=O)[O-])c1)c1nc2ccccc2s1,6,0,45*,7,41*,16*,
CCc1ccc(/C=N/NC(=O)c2cc(-c3ccccc3OC)nc3ccccc23)s1,2,11,16,28,·,·,
O=C(CSc1nc2ccc(NC(=O)CSc3nnnn3Cc3ccccc3)cc2s1)Nc1ccccc1,11,-3,15,19,·,·,
COc1ccc(C2O[C@@H](C)[C@@H]3C(=O)N4CCc5c([nH]c6ccccc56)[C@@H]4C[C@@H]3N2C)cc1 (stereo partly drawn),0,-6,2,·,·,·,
COc1ccc2oc(C(=O)OCC(=O)N3C(C)CCCC3C)c(C)c2c1 (stereo not drawn),8,-2,-6,-7,·,·,
